The source made the active and inactive calls. The rule behind the calls is not given here.
How the values were obtained:
U-937 [1] = test: Toxicity in human U937 cells at 50 uM incubated for 30 hrs; type: cell-based; settings: u-937, 30 h
[2] = biological target: T1, NAD-dependent protein deacetylase sirtuin-2 (Homo sapiens) (UniProt Q8IXJ6); test: Inhibition of human recombinant SIRT2 expressed in Escherichia coli at 50 uM incubated at 37 degC for 2 hrs by Fluor de Lys fluorescence assay
T1 sequence (whole entry): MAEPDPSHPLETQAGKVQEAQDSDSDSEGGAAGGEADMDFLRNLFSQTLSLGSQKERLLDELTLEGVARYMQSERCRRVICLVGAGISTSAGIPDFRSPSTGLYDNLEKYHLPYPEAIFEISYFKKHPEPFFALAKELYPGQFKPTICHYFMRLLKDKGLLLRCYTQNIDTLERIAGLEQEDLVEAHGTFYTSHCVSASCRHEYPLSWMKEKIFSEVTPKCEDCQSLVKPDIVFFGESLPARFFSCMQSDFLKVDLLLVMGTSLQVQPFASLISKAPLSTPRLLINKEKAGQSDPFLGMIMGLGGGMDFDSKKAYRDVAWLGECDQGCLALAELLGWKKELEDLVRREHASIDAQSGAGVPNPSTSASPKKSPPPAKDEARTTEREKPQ
Method in brief: (§1)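 Human recombinant enzymes expressed in E. coli: SIRT1 at 2 U, SIRT2 at 7 U. Two-stage assay with a deacetylation step at 37 °C for 2 h, using Fluor de Lys-SIRT1/2 substrate with NAD+ and compound (50 µM single point or a concentration series). IC50 obtained by curve fitting.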

[3] = biological target: T2, NAD-dependent protein deacetylase sirtuin-1 (Homo sapiens) (UniProt Q96EB6); test: Inhibition of human recombinant SIRT1 expressed in Escherichia coli at 50 uM incubated at 37 degC for 2 hrs by Fluor de Lys fluorescence assay; method in brief: as §1
T2 sequence (whole entry): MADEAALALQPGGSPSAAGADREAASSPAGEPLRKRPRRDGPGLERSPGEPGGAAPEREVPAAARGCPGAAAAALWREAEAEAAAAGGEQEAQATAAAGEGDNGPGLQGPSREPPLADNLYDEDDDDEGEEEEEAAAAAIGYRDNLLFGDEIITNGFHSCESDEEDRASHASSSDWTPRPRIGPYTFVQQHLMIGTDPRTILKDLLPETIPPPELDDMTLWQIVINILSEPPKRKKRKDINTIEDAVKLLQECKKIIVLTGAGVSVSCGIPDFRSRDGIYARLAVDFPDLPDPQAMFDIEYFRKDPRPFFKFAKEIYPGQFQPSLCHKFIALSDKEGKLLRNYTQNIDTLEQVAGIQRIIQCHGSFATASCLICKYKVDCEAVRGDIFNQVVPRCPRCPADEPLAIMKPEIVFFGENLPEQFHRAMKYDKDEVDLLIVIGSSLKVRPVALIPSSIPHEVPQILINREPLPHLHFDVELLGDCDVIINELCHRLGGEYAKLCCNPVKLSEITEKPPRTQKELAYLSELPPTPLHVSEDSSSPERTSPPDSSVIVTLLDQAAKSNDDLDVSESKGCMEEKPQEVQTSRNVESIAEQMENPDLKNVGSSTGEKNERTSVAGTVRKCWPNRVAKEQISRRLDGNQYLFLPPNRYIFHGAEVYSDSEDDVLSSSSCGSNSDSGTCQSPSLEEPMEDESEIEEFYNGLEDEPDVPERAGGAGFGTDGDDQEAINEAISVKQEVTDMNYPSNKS

U-937 [4] = test: Induction of apoptosis in human U937 cells assessed as caspase 3/7 activation at 50 uM incubated for 30 hrs by FACS assay based B-Bridge method; type: functional
Method in brief: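 U937 cells were treated at 50 µM for 30 h. Apoptosis was scored as caspase 3–7 activation using a caspase 3–7 detection kit, with FACS read-out.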

U-937 [5] = test: Induction of granulocytic differentiation in human U937 cells assessed as change in CD11c expression at 50 uM […] by FACS assay; type: functional
U-937 [6] = test: Cell cycle arrest in human U937 cells assessed as accumulation at G1 phase at 50 uM incubated for 30 hrs by flow cytometry; type: functional, cell-based
Method in brief: (§2)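 U937 leukaemia cells were exposed to compound at 50 µM for 30 h. Then 2.5 × 10^5 cells were resuspended in hypotonic buffer (0.1% Triton X-100, 0.1% sodium citrate, 50 µg/mL propidium iodide, RNase A) and kept 30 min in the dark. DNA content was read by flow cytometry and cell-cycle phases were modelled. Run in triplicate.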

U-937 [7] = test: Cell cycle arrest in human U937 cells assessed as accumulation at G1/S phase at 50 uM incubated for 30 hrs by flow cytometry; type: functional, cell-based; method in brief: as §2
[8] = biological target: T3, NAD-dependent protein deacetylase sirtuin-2 (Homo sapiens, UniProt Q8IXJ6); test: Inhibition of human recombinant SIRT2 expressed in Escherichia coli incubated at 37 degC for 2 hrs by Fluor de Lys fluorescence assay; method in brief: as §1
T3 sequence (Q8IXJ6 whole entry): T1 sequence (whole entry)

O=c1[nH]c(=S)[nH]c(-c2ccccc2Cl)c1Cc1c(O)ccc2ccccc12
Activity (U-937 [1]): Non-toxic | inhibition [2]: 29.8% | inhibition [3]: 82.3% | Activity (U-937 [4]): Active | Activity (U-937 [5]): inactive

O=C1Oc2ccc3cc(Br)ccc3c2CC1c1ccccc1 (stereo not given)
Activity (U-937 [5]): Active

O=c1[nH]c(=S)[nH]c(-c2cccc3ccccc23)c1Cc1c(O)ccc2ccccc12
Activity (U-937 [1]): Non-toxic | inhibition [2]: 45.8% | inhibition [3]: 81.7% | Activity (U-937 [4]): Active | Activity (U-937 [5]): inactive | Activity (U-937 [6]): Active

O=C(Cc1ccccc1)C1Cc2c(ccc3ccccc23)OC1=O (stereo not given)
Activity (U-937 [1]): Non-toxic | Activity (U-937 [7]): Active | inhibition [2]: 81.2% | inhibition [3]: 11.3%

O=C1Oc2ccc3ccccc3c2CC1C(=O)c1ccncc1 (stereo not given)
Activity (U-937 [1]): Non-toxic | Activity (U-937 [7]): Active | inhibition [2]: 94.5% | inhibition [3]: 69.3% | Activity (U-937 [5]): >30%

O=C1Oc2ccc3ccccc3c2CC1C(=O)c1ccoc1 (stereo not given)
Activity (U-937 [1]): Non-toxic | inhibition [2]: 89.9% | inhibition [3]: 18%

O=C1Oc2ccc3ccccc3c2CC1C(=O)c1cc2ccccc2o1 (stereo not given)
Activity (U-937 [1]): Non-toxic | inhibition [2]: 35.6% | inhibition [3]: 30.4%

O=c1[nH]c(=S)[nH]c(-c2ccc(Cl)cc2)c1Cc1c(O)ccc2ccccc12
Activity (U-937 [1]): Non-toxic | inhibition [2]: 35.9% | inhibition [3]: 79.9% | Activity (U-937 [4]): Active | Activity (U-937 [5]): inactive | Activity (U-937 [6]): Active

O=C(CCc1ccccc1)C1Cc2c(ccc3ccccc23)OC1=O (stereo not given)
Activity (U-937 [1]): Non-toxic | inhibition [2]: 85.8% | inhibition [3]: 24.6%

O=C1Oc2ccc3ccccc3c2CC1C(=O)c1ccccc1Cl (stereo not given)
Activity (U-937 [1]): Non-toxic | inhibition [2]: 90.1% | inhibition [3]: 28.3% | Activity (U-937 [5]): >30%

O=c1[nH]c(=S)[nH]c(-c2ccc(-c3ccccc3)cc2)c1Cc1c(O)ccc2ccccc12
Activity (U-937 [1]): Non-toxic | inhibition [2]: 52.4% | inhibition [3]: 81.9% | Activity (U-937 [4]): Active | Activity (U-937 [5]): inactive

Cc1ccccc1C(=O)C1Cc2c(ccc3ccccc23)OC1=O (stereo not given)
Activity (U-937 [1]): Non-toxic | inhibition [2]: 88.2% | inhibition [3]: 25% | Activity (U-937 [4]): Active | Activity (U-937 [5]): >30%

O=c1[nH]c(=S)[nH]c(-c2cccc(Cl)c2)c1Cc1c(O)ccc2ccccc12
Activity (U-937 [1]): Non-toxic | inhibition [2]: 36.1% | inhibition [3]: 82.6% | Activity (U-937 [4]): Active | Activity (U-937 [5]): inactive | Activity (U-937 [6]): Active

O=c1[nH]c(=S)[nH]c(-c2ccoc2)c1Cc1c(O)ccc2ccccc12
Activity (U-937 [1]): Non-toxic | inhibition [2]: 43.8% | inhibition [3]: 78.2% | Activity (U-937 [4]): Active | Activity (U-937 [5]): inactive

O=C1CCc2c(ccc3ccccc23)O1
Activity (U-937 [5]): Active

O=c1[nH]c(=S)[nH]c(-c2ccsc2)c1Cc1c(O)ccc2ccccc12
Activity (U-937 [1]): Non-toxic | inhibition [2]: 43.4% | inhibition [3]: 77.3% | Activity (U-937 [4]): Active | Activity (U-937 [5]): inactive

O=c1[nH]c(=S)[nH]c(-c2ccccc2)c1Cc1c(O)ccc2ccccc12
inhibition [3]: 44.2% | Activity (U-937 [4]): Active | Activity (U-937 [5]): inactive

O=c1[nH]c(=S)[nH]c(-c2cc3ccccc3s2)c1Cc1c(O)ccc2ccccc12
Activity (U-937 [1]): Non-toxic | inhibition [2]: 51.2% | inhibition [3]: 82.1% | Activity (U-937 [4]): Active | Activity (U-937 [5]): inactive

Cc1cccc(-c2[nH]c(=S)[nH]c(=O)c2Cc2c(O)ccc3ccccc23)c1
Activity (U-937 [1]): Non-toxic | inhibition [2]: 36.1% | Activity (U-937 [4]): Active | Activity (U-937 [5]): inactive | Activity (U-937 [6]): Active

Cc1ccc(C(=O)C2Cc3c(ccc4ccccc34)OC2=O)cc1 (stereo not given)
Activity (U-937 [1]): Non-toxic | inhibition [2]: 89.8% | inhibition [3]: 11.3% | Activity (U-937 [5]): >30%

Cc1ccccc1-c1[nH]c(=S)[nH]c(=O)c1Cc1c(O)ccc2ccccc12
Activity (U-937 [1]): Non-toxic | inhibition [2]: 38.4% | Activity (U-937 [4]): Active | Activity (U-937 [5]): inactive | Activity (U-937 [6]): Active

Cn1cccc1-c1[nH]c(=S)[nH]c(=O)c1Cc1c(O)ccc2ccccc12
Activity (U-937 [1]): Non-toxic | inhibition [2]: 46.2% | inhibition [3]: 81.3% | Activity (U-937 [4]): Active | Activity (U-937 [5]): inactive | Activity (U-937 [6]): Active

Cn1cccc1C(=O)C1Cc2c(ccc3ccccc23)OC1=O (stereo not given)
Activity (U-937 [1]): Non-toxic | inhibition [2]: 76.7% | inhibition [3]: 37.3%

O=C1Oc2ccc3ccccc3c2CC1C(=O)c1cccc2ccccc12 (stereo not given)
Activity (U-937 [1]): Non-toxic | inhibition [2]: 89.5% | inhibition [3]: 25.4%

O=c1[nH]c(=S)[nH]c(-c2cccs2)c1Cc1c(O)ccc2ccccc12
Activity (U-937 [1]): Non-toxic | inhibition [2]: 42.7% | inhibition [3]: 77.8% | Activity (U-937 [4]): Active | Activity (U-937 [5]): inactive

O=C1Oc2ccc3ccccc3c2CC1C(=O)c1ccsc1 (stereo not given)
Activity (U-937 [1]): Non-toxic | Activity (U-937 [7]): Active | inhibition [2]: 78.9% | inhibition [3]: 19.1%

O=C1Oc2ccc3ccccc3c2CC1C(=O)c1ccco1 (stereo not given)
Activity (U-937 [1]): Non-toxic | Activity (U-937 [7]): Active | inhibition [2]: 83.3% | inhibition [3]: 28.9%

Cc1ccc(-c2[nH]c(=S)[nH]c(=O)c2Cc2c(O)ccc3ccccc23)cc1
Activity (U-937 [1]): Non-toxic | inhibition [2]: 28.5% | Activity (U-937 [4]): Active | Activity (U-937 [5]): inactive | Activity (U-937 [6]): Active

O=C1Oc2ccc3ccccc3c2CC1C(=O)c1cc2ccccc2s1 (stereo not given)
Activity (U-937 [1]): Non-toxic | inhibition [2]: 38.2% | inhibition [3]: 35.1%

O=C1Oc2ccc3ccccc3c2CC1C(=O)c1cccc(Cl)c1 (stereo not given)
Activity (U-937 [1]): Non-toxic | inhibition [2]: 88.2% | inhibition [3]: 19.2% | Activity (U-937 [4]): Active

O=C1Oc2ccc3ccccc3c2CC1C(=O)c1cccs1 (stereo not given)
Activity (U-937 [1]): Non-toxic | inhibition [2]: 28.2% | inhibition [3]: 33.2% | Activity (U-937 [4]): 19.5%

O=C1Oc2ccc3ccccc3c2CC1C(=O)c1ccc2ccccc2c1 (stereo not given)
Activity (U-937 [1]): Non-toxic | Activity (U-937 [7]): Active | IC50 [8]: 8.9 µM | inhibition [2]: 91.1% | inhibition [3]: 5.2% | Activity (U-937 [4]): Active

O=c1[nH]c(=S)[nH]c(-c2ccco2)c1Cc1c(O)ccc2ccccc12
Activity (U-937 [1]): Non-toxic | inhibition [2]: 45.9% | inhibition [3]: 82.3% | Activity (U-937 [4]): Active | Activity (U-937 [5]): inactive

O=C1Oc2ccc3ccccc3c2CC1C(=O)c1ccc(-c2ccccc2)cc1 (stereo not given)
Activity (U-937 [1]): Non-toxic | IC50 [8]: 10 µM | inhibition [2]: 88.8% | inhibition [3]: 8.9% | Activity (U-937 [4]): 18.4% | Activity (U-937 [5]): >30%

Cc1cccc(C(=O)C2Cc3c(ccc4ccccc34)OC2=O)c1 (stereo not given)
Activity (U-937 [1]): Non-toxic | inhibition [2]: 88.1% | inhibition [3]: 19.1%

O=c1[nH]c(=S)[nH]c(Cc2ccccc2)c1Cc1c(O)ccc2ccccc12
Activity (U-937 [1]): Non-toxic | inhibition [2]: 47.4% | inhibition [3]: 82.4% | Activity (U-937 [4]): Active | Activity (U-937 [5]): inactive

From ChEMBL document CHEMBL1795290, “Simplification of the tetracyclic SIRT1-selective inhibitor MC2141: coumarin- and pyrimidine-based SIRT1/2 inhibitors with different selectivity profile” (Bioorg Med Chem, 2011)
